KCNQ1 inh – blocks the human KCNQ1 potassium channel. B-score at 10 µM. 310,000 tested, 1.3% active. CHO-K1 KCNQ1, FluxOR thallium flux fluorescence; hits give high values;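 active = compounds whose thallium flux B-score, printed positive for inhibition, exceeds three library SD while starting fluorescence stays within three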;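 note: channel opened by potassium depolarization with thallium stimulus after 20 min compound exposure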
Kir21 inh – Kir2.1 (mouse) channel inhibition | P35561 | HEK293-Kir2.1, FluxOR thallium flux fluorescence; hits give low values | B-score at 10 µM | 310,000 tested, 0.85% active;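 active = fluorescence ratio B-score at or below minus 3 SD of library scores, with starting-brightness B-score within 2 SD, cut at about -4.2 in these data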;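 note: channel flux triggered by added potassium and thallium sulfate stimulus; B-score of peak minus minimum fluorescence over baseline after thallium stimulus; more negative B-score means stronger Kir2.1 block with less thallium influx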
KCNQ1 pot – potentiators or activators of human KCNQ1 potassium channel | B-score at 10 µM | 310,000 tested, 0.35% active | CHO-K1 KCNQ1, thallium flux FluxOR fluorescence; hits give high values | P51787;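 active = fluorescence ratio B-score, a plate-corrected score, at least three library SD, with initial intensity B-score within 5 SD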
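Doses: Single concentration per compound, DMSO matched to controls | Test system: KCNQ1-transfected CHO-K1 cells | Timing: 90 min dye loading and 20 min compound exposure, both at room temperature | Measured by: Kinetic FluxOR thallium fluorescence, 10-s 1-Hz baseline, 110-s post-stimulus read | Medium: Assay buffer with matched DMSO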
hERG protect – shields human hERG channel from block by proarrhythmic agents. Q12809. CHO-hERG, FluxOR thallium flux, dofetilide IC70 present. activation (rescue from dofetilide block), less the hit threshold, % at 10 µM. 310,000 tested, 0.51% active;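 active = activation above the mean of controls blocked by dofetilide plus 5 SD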;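 note: thallium influx through hERG after potassium depolarization seen as dye fluorescence rise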
KCNK9 inh – inhibitors of human KCNK9 two-pore domain potassium channel; Q9NPC2; HEK293 KCNK9, FluxOR thallium flux fluorescence; hits give low values; B-score at 10 µM; 310,000 tested, 1.2% active; AID 488922;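 active = ratio B-score over 3 SD below the library mean, with starting fluorescence within 5 SD of its mean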;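 note: negative B-score means less thallium flux so channel inhibition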
KCNK3 block – human KCNK3 channel inhibition, primary screen; 340,000 tested, 0.84% active; CHO-KCNK3 thallium flux, FluxOR fluorescence; hits give low values; B-score at 10 µM;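 active = B-score under library mean minus 4 SD, starting fluorescence ratio at most library mean plus 5 SD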;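 note: more negative B-score means stronger inhibition of thallium flux through KCNK3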
Target sequence (O14649 whole entry, looked up): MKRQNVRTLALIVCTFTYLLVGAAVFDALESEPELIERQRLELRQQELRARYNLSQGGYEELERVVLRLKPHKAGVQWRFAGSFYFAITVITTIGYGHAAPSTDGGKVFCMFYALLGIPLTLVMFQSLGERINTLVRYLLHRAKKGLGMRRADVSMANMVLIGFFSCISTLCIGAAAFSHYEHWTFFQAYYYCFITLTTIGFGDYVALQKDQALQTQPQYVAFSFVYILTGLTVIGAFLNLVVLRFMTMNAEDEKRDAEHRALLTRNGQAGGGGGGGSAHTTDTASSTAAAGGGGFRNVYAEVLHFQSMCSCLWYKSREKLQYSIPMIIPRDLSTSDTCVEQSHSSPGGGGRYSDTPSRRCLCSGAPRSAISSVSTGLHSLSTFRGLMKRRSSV
Large screens that a line does not name were inactive. A selection: hits, their analogues and other compounds. The true share with any hit is near 3.7%.

COc1ccc(CN(C)C(=O)c2cccc(S(=O)(=O)N3CCCc4ccccc43)c2)c(OC)c1OC	none (no result: KCNQ1 inh, Kir21 inh, KCNQ1 pot, hERG protect, KCNK9 inh)
O=S(=O)(Nc1ccccc1N1CCOCC1)c1ccccc1C(F)(F)F	KCNK3 block -10.3 (no result: KCNQ1 inh, Kir21 inh, KCNQ1 pot, hERG protect, KCNK9 inh)
COc1ccccc1NC(=O)Cc1noc(CSc2cc(C)c3ccccc3n2)n1	KCNK3 block -9
Cc1cc(C(=O)NNC(=O)Cc2ccc(Cl)cc2)c(C)o1	none
Cc1ccc(C(=O)Nc2nc3ccc(S(C)(=O)=O)cc3s2)o1	hERG protect 38.1
CC(=O)Nc1cc([N+](=O)[O-])ccc1OCc1ccccc1	none (no result: KCNQ1 inh, Kir21 inh, KCNQ1 pot, hERG protect, KCNK9 inh)
COCCNC(=O)/C(C#N)=C/c1ccc(N2CCOCC2)o1	none
N#C/C(=C(/O)c1ccccc1F)c1nc2cc(C(F)(F)F)ccc2s1	none
COc1ccccc1N1CN(S(=O)(=O)c2ccc(C)cc2)c2nc3ccccc3nc21	KCNK3 block -9.9 (no result: KCNQ1 inh, Kir21 inh, KCNQ1 pot, hERG protect, KCNK9 inh)
CCOC(=O)C1CCN(Cc2cccc(Oc3ccccc3)c2)CC1	Kir21 inh -6.1
O=C(CCCCC(=O)Nc1ccccc1Cl)Nc1ccccc1Cl	none
COc1ccc(/C=C/c2cc(=O)c3cc(Cl)ccc3o2)cc1	hERG protect 4.6
Cc1ccccc1Cn1ccc(=NCc2ccccc2)cc1	Kir21 inh -5.5 (no result: KCNK3 block)
Cc1ccc(C(=O)CC(=O)c2cccc(F)c2)c(O)c1	KCNQ1 pot 16, hERG protect 10
CCN(CC)C(=O)[C@H]1C[C@H](CC(=O)NCCc2ccccn2)C(=O)N2CCc3c([nH]c4cc(CCC(=O)N(C)C)ccc34)[C@]12C	none (no result: KCNQ1 inh, Kir21 inh, KCNQ1 pot, hERG protect, KCNK9 inh)
Cc1cc(C(C)(C)C)cc(C)c1C[n+]1ccc2ccccc2c1	KCNQ1 inh 7
COc1ccc(NC(=O)/C(C#N)=C/c2ccc(-c3ccc(Cl)c(C(=O)O)c3)o2)cc1	none
CCOC(=O)c1ccccc1NC(=O)c1ccc(F)cc1	none
COc1ccc(CN2CCN(Cc3ccc(Br)cc3)CC2)c(OC)c1OC	Kir21 inh -4.77
Cc1nn(-c2ccccc2)c2ncc(C(=O)c3cc(Cl)ccc3O)cc12	none
Cc1cc(Nc2ccc(Cl)cc2)nc(NCc2ccccc2)n1	Kir21 inh -6.99
CC(C)Oc1ccc(CNC(=O)Cn2c(=O)oc3ccccc32)cc1	none
O=C(O)c1cccc(-c2ccccc2)c1O	none (no result: KCNQ1 inh, Kir21 inh, KCNQ1 pot, hERG protect, KCNK9 inh)
O=C(NCc1ccncc1)c1ccccc1Nc1ccc(SC(F)F)cc1	none
COCCNCC1C(Oc2ccc(Cl)cc2)C(=O)N1c1ccccc1C (stereo unspecified)	none
CCOc1ccc(CCNC(=O)CS(=O)Cc2nc(-c3ccc(OC)cc3)oc2C)cc1OCC (stereo unspecified)	none
S=c1nc(COc2ccccc2)[nH]c2ccccc12	KCNQ1 pot 92, hERG protect 76
COc1cc(Cl)ccc1OCc1cc(C(=O)N(C)CC2CCCCO2)no1 (stereo unspecified)	Kir21 inh -4.5
CCN(CC)C(=O)CSc1nc2ccccc2c(=O)n1CC	none
CC(CC12CC3CC(CC(C3)C1)C2)NCc1ccccc1O (stereo unspecified)	KCNQ1 inh 6, Kir21 inh -5.04
NCCCC[C@@H](C(=O)N1CCNCC1)n1cc(CCC(=O)O)nn1	none
O=C(Nc1cccc(Cl)c1)C1CCCN(C2=NS(=O)(=O)c3ccccc32)C1 (stereo unspecified)	none (no result: KCNQ1 inh, Kir21 inh, KCNQ1 pot, hERG protect, KCNK9 inh)
CC1CC(C)CN(CCCSc2ccccc2)C1 (stereo unspecified)	none
O=C(CN(Cc1ccccc1)C(=O)CCl)c1cccc(Br)c1	none (no result: KCNQ1 inh, Kir21 inh, KCNQ1 pot, hERG protect, KCNK9 inh)
Cc1ccc(S(=O)(=O)CCC(=O)Nc2sccc2C(N)=O)cc1	none (no result: KCNQ1 inh, Kir21 inh, KCNQ1 pot, hERG protect, KCNK9 inh)
Cc1cccc(C(=O)NNC(=S)NC(=O)c2cccs2)c1	none
COc1ccc(N(C(=O)c2snc(C(N)=O)c2N)C(C(=O)NC2CCCCC2)c2ccc(C)o2)c(OC)c1 (stereo unspecified)	KCNQ1 inh 6
COc1cc(CNCc2ccc(SC)cc2)cc(OC)c1	Kir21 inh -5.19
Cc1ccc(NC(=O)c2c(Cl)n(C)c3ccccc23)cc1	KCNK9 inh -7.1
Cc1ccccc1NC(=O)Cc1nc(COC(=O)CC(C)c2ccccc2)cs1 (stereo unspecified)	none (no result: KCNQ1 inh, Kir21 inh, KCNQ1 pot, hERG protect, KCNK9 inh)
CCn1cc(CCC(=O)NCc2cccc(OC)c2OC)c2ccccc21	hERG protect 6.4
S=c1[nH]nc(-c2cccs2)n1C1CCCCC1	none
C[C@@H]1C(c2cccc(Cl)c2)=NN(c2ccc(Br)cc2)[C@H]1C(=O)N1CCOC1=O	none (no result: KCNQ1 inh, Kir21 inh, KCNQ1 pot, hERG protect, KCNK9 inh)
CC(=O)c1ccc(NC(=O)Nc2ccncc2)cc1	hERG protect 4.8
Cc1ccc(-c2nc(CN(CC3CCC3)CC3CCCO3)c(C)o2)s1 (stereo unspecified)	KCNK9 inh -7.14
COc1ccc2nc(SCCOC(=O)Nc3ccc(Cl)cc3)nc(C)c2c1	Kir21 inh -5.7
COc1cccc(-n2nc(C(=O)O)c3ccccc3c2=O)c1	hERG protect 6.5
COc1cc(CNCc2cccs2)ccc1OCc1cccs1	Kir21 inh -4.96
CCC/C=C(\CCC)C(NS(=O)(=O)c1cccc2cccnc12)c1ccc(C(=O)OC)cc1 (stereo unspecified)	KCNQ1 inh 6 (no result: KCNK3 block)
C(=C\c1ccccc1)/CN1CCN(Cc2ccc3c(c2)OCO3)CC1	none
O=C(NC(=S)Nc1nc(-c2ccccc2)cs1)c1cccs1	KCNQ1 pot 17, hERG protect 17
FC(F)(F)c1cccc(NC(=S)Nc2ccc(Cl)c(Cl)c2)c1	KCNQ1 inh 7
CN(CCOc1ccccc1)CC(=O)Nc1cccc(C#N)c1	none
COc1cc(C(=O)O)c2c(c1C)OC(=O)c1c(C)cc(O)c(C=O)c1O2	none
CCN(C(=O)Cn1cnc2c1c(=O)n(C)c(=O)n2C)C1CCCCC1	none (no result: KCNQ1 inh, Kir21 inh, KCNQ1 pot, hERG protect, KCNK9 inh)
Cc1ccc2c(c1)C1CN(C)CCC1N2C(=S)NC(=O)c1ccc(Br)cc1 (stereo unspecified)	KCNQ1 pot 22
Cc1cccc(OCCSc2nncn2C)c1	hERG protect 9.8
O=c1oc(-c2ccccc2)nc2c1C1(CCCCC1)Cc1ccccc1-2	none
CCc1ccc(Nc2n[n+](-c3ccccc3)c(-c3c(Cl)cccc3Cl)s2)cc1	none
COc1ccc(NC(=O)CSCC(=O)Nc2cc(Cl)ccc2N2CCOCC2)cc1	none
CN(C)Cc1ccccc1C(O)(c1ccccc1)c1ccccc1	Kir21 inh -4.7
Clc1cccc(CN2CCc3c([nH]c4ccccc34)C2)c1	none
[O-][n+]1c2c(c3c4non(O)c4ccc31)CCCC2	KCNQ1 inh 6
CNC(=O)c1sc(N2N=C3/C(=C/c4ccccc4)CCCC3C2c2ccccc2)nc1C (stereo unspecified)	KCNK9 inh -8.67
